Our source for the LD50, Activity and T values is ChEMBL document CHEMBL3272008, “Synthesis and biological actions of 2-substituted quinolizidines” (J Med Chem, 1976).

Data set [1] can be described thus: Acute toxicity in ip dosed Swiss-Webster mouse administered as single dose after 7 days. Type of data set: organism-based. The note with it: in vivo. The method, boiled down: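 Mice given a single ip dose at each of four dose levels; lethality followed over 7 days; LD50 with 95% confidence limits estimated by the method of Weil. Compounds dissolved in minimal 1.5 M NaH2PO4, diluted with water; haloperidol in minimal 50% (w/v) tartaric acid-water.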

For data set [2], the system named is Mus musculus. Briefly: Acute toxicity in ip dosed Swiss-Webster mouse assessed as death administered as single dose after 72 hrs. Type of data set: organism-based. The conditions noted are these: in vivo.
Data set [3] concerns Mus musculus. Briefly: Acute toxicity in ip dosed Swiss-Webster mouse assessed as tremor administered as single dose after 72 hrs. The note with it: in vivo. Type of data set: organism-based.
The test system of data set [4] is Mus musculus. Briefly: Acute toxicity in ip dosed Swiss-Webster mouse assessed as ataxia administered as single dose after 72 hrs. In kind it is organism-based. The conditions noted are these: in vivo.
Data set [5] relates to Mus musculus. Nature of the data set: Depression of forced motor activity in Swiss-Webster mouse at 10 mg/kg, ip after 30 mins by rotarod test relative to control. In kind it is functional. The note with it: route intraperitoneal. In short, it runs like this:
(§1)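 Rotarod in mice: rod at 4 rpm for 30 sec, 6 rpm next 30 sec, then stepped up every 30 sec (max 50 rpm) until fall. Six mice at a time, four trials (two per day, 4–6 hr apart, two consecutive days); vehicle or compound ip 30 min before fourth trial. Time on rod as % of control; Student's t test, p < 0.05.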

Data set [6] concerns Mus musculus. Briefly: Depression of forced motor activity in Swiss-Webster mouse at 5 mg/kg, ip after 30 mins by rotarod test relative to control. Type of data set: functional. The conditions noted are these: route intraperitoneal. In short, it runs like this:
as §1
Background: In the rotarod test animals must keep their balance on a rotating rod.

The test system of data set [7] is Mus musculus. Nature of the data set: Depression of forced motor activity in Swiss-Webster mouse at 2.5 mg/kg, ip after 30 mins by rotarod test relative to control. Type of data set: functional. The note with it: route intraperitoneal. The method, boiled down:
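Mice were dosed ip with vehicle or compound dissolved in a minimum of 1.5 M NaH2PO4 and diluted with water. On the rotarod, speed was 4 rpm for 30 sec, then 6 rpm for 30 sec, then increased every 30 sec up to a maximum of 50 rpm until the fall. Each mouse had four trials, two per day on two consecutive days, spaced 4–6 hr apart. The fourth trial was run 30 min after dosing. The read-out was trial time (sec) as % of control, with significance by Student's t test (p < 0.05).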

Data set [8] concerns Mus musculus. Nature of the data set: Depression of spontaneous motor activity in Swiss-Webster mouse at 10 mg/kg, ip by photocell cage test relative to control. In kind it is functional. The note with it: route intraperitoneal. In short, it runs like this: (§2)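 Spontaneous activity in three photocell cages: two mice given the same ip dose placed per cage 10 min after rotarod start; 15-min count begun 5 min after placement. Each dose run in factorial design across all three cages to offset unit sensitivity. Counts expressed as % of control; Student's t test, p < 0.05.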

Data set [9] relates to Mus musculus. Nature of the data set: Depression of spontaneous motor activity in Swiss-Webster mouse at 5 mg/kg, ip by photocell cage test relative to control. In kind it is functional. The conditions noted are these: route intraperitoneal. The method, boiled down: as §2
The test system of data set [10] is Mus musculus. Briefly: Depression of spontaneous motor activity in Swiss-Webster mouse at 2.5 mg/kg, ip by photocell cage test relative to control. Type of data set: functional. The note with it: route intraperitoneal. The method, boiled down:
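Compound was dissolved in minimal 1.5 M NaH2PO4, diluted with water and given ip. Two mice given the same dose went into each of three photocell actophotometer cages 10 min after the rotarod test started. Counts were taken over 15 min, starting 5 min after placement. A factorial design across cages cancelled differences between units. Results were given as % of control, with significance by Student's t test (p < 0.05).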

The test system of data set [11] is Rattus norvegicus. Briefly: Depression of motor activity in Wistar rat at 1 to 6 mg/kg, ip. Type of data set: functional, organism-based. In short, it runs like this:
(§3)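 Male Wistar rats (175–225 g) were injected ip, with three treated rats and one control per dose. Compounds were in minimal 1.5 M NaH2PO4 diluted with water; the reference drug was in minimal 50% (w/v) tartaric acid-water. Gross behavior was observed. Respiratory rate, heart rate, rectal temperature and pupil size were measured at time points after dosing.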

Data set [12] relates to Rattus norvegicus. Nature of the data set: Reduction in body temperature in Wistar rat at 1 to 6 mg/kg, ip relative to control. In kind it is functional. The conditions noted are these: dose mg/kg 6; route intraperitoneal; in the assay text read “6 mg/kg” for “1 to 6 mg/kg”. The method, boiled down: as §3
The subject of data set [13] is Rattus norvegicus. Nature of the data set: Induction of ptosis in Wistar rat at 1 to 6 mg/kg, ip. In kind it is functional, organism-based. The note with it: in the assay text read “6 mg/kg” for “1 to 6 mg/kg”. In short, it runs like this: as §3

Activity calls are given as the source filed them. The calls are words filed in the database; no cut-off is given here.

As usually defined, the LD50 is the dose expected to kill half of the subjects tested. In the case of `O=C(CCCN1CCC(O)(c2ccc(Cl)cc2)CC1)c1ccc(F)cc1` [HALOPERIDOL], the LD50 at 168 h in data set [1] turned out to be 49.7 mg/kg. Further, the Activity result in the data set with Mus musculus [2] was “Toxic”; in the data set with Mus musculus [3], “Toxic”; in the data set on Mus musculus [4], “Toxic”; in the data set with Mus musculus [5] it was 26.4%; in the data set on Mus musculus [6], 79.4%; in the data set with Mus musculus [7], 99.3%. Further, the Activity in the data set with Mus musculus [8] is listed as 0.2%; in the data set with Mus musculus [9], 13%; in the data set on Mus musculus [10], 27.6%. The result with Rattus norvegicus [11] and with Rattus norvegicus [13] was Active. The molecule further came in with a T in the data set on Rattus norvegicus [12] of 2 °C.
